Measured values gathered from unrelated publications.
Protocols differ between the studies behind these lines.
MAOB: Amine oxidase [flavin-containing] B (MAOB, Homo sapiens, UniProt P27338)
PADI4: Protein-arginine deiminase type-4 (PADI4, Homo sapiens, UniProt Q9UM07)
CA9: Carbonic anhydrase 9 (CA9, Homo sapiens, UniProt Q16790)
PKN1: Serine/threonine-protein kinase N1 (PKN1, Homo sapiens, UniProt Q16512)
GRM1: Metabotropic glutamate receptor 1 (GRM1, Homo sapiens, UniProt Q13255)
HRH1: Histamine H1 receptor (HRH1, Homo sapiens, UniProt P35367)

O=C(Nc1ccccn1)c1ccc(Cl)cc1  inhibition (MAOB; enzyme activity, inhibitor; 1 µM, 20 min): 11%
CC(C)(C)n1nnc([C@H](CCCNC(=N)CCl)NC(=O)c2ccccc2)n1  kinact/KI (PADI4; enzyme activity, inhibitor): 11.8 M⁻¹ s⁻¹
O=C1NC(=S)C(=Cc2cn(-c3ccccc3)nc2-c2ccc(Br)cc2)S1  inhibition (CA9; enzyme activity, inhibitor; 10 nM): 12%
C=CC(=O)Nc1cccc(Oc2nc(Nc3ccc(N4CCN(C)CC4)cc3OC)ncc2Cl)c1  activity vs control (PKN1; enzyme activity, inhibitor; 1 µM): 84%
O=C(c1ccc(Cl)cc1)N(Cc1ccccc1)C1CCCCC1  inhibition (Endothelin receptor type B (EDNRB, Homo sapiens, UniProt P24530); cell-free assay; 10 µM): 3.4%
O=C(O)c1ccc(-c2c[nH]c3ncc(-c4ccccc4)cc23)cc1C1CCCC1  activity vs control (PKN1; enzyme activity, inhibitor; 1 µM): 24%
CC(C)(C)n1nnc([C@H](CCCNC(=N)CCl)NC(=O)c2ccccc2C(=O)O)n1  kinact/KI (PADI4; enzyme activity, inhibitor): 423 M⁻¹ s⁻¹
O=C(Nc1ccc(C(F)(F)F)cc1)c1cc2ccccc2cc1O  inhibition (MAOB; enzyme activity, inhibitor; 1 µM, 20 min): 67%
Cn1cc(-c2cc3c(N4CCN(c5ncc([C@@](C)(N)c6ccc(F)cc6)cn5)CC4)ncnn3c2)cn1  activity vs control (PKN1; enzyme activity, inhibitor; 1 µM): 87%
CCOC(=O)C1CSc2[nH]c(=O)sc2C1c1cn(-c2ccccc2)nc1-c1ccc(Br)cc1 (stereo not shown)  inhibition (CA9; enzyme activity, inhibitor; 1 µM): 61%
O=C(Nc1ccc([N+](=O)[O-])cc1)c1cc(Cl)ccc1O  inhibition (MAOB; enzyme activity, inhibitor; 1 µM, 20 min): 66%
CC(C)(C)n1nnc([C@H](CCCNC(=N)CCl)NC(=O)c2ccc(-c3ccccc3)cc2)n1  kinact/KI (PADI4; enzyme activity, inhibitor): 102 M⁻¹ s⁻¹
Cc1cccnc1C(=O)Nc1ccc(N2C(=O)c3ccccc3C2=O)c(Cl)c1  Emax (GRM1; calcium signal, positive allosteric modulator; T-REx-293): 91%
N=C(CCl)NCCC[C@H](NC(=O)c1ccccc1C(=O)O)c1nn[nH]n1  kinact/KI (PADI4; enzyme activity, inhibitor): 2660 M⁻¹ s⁻¹
CCOC(=O)C1CSc2[nH]c(=O)sc2C1c1cn(-c2ccccc2)nc1-c1ccc(OC)cc1 (stereo not shown)  inhibition (CA9; enzyme activity, inhibitor; 10 µM): 84.9%
N=C(CF)NCCC[C@H](NC(=O)c1ccc(-c2ccccc2)cc1)c1nn[nH]n1  kinact/KI (PADI4; enzyme activity, inhibitor): 3.5 M⁻¹ s⁻¹
O=C(Nc1ccccc1)c1cc(Cl)ccc1O  inhibition (MAOB; enzyme activity, inhibitor; 1 µM, 20 min): 44%
CN(C)C/C=C/C(=O)Nc1cc2c(Nc3ccc(F)c(Cl)c3)ncnc2cc1O[C@H]1CCOC1  activity vs control (PKN1; enzyme activity, inhibitor; 1 µM): 57%
CN1CCN(C2c3ccccc3C=Cc3ccccc32)CC1  kon (HRH1; binding): 117000 M⁻¹ s⁻¹
O=C(Nc1ccccc1)c1ccccc1O  inhibition (MAOB; enzyme activity, inhibitor; 1 µM, 20 min): 5%
Cc1cn(-c2cc(NC(=O)c3ccc(C)c(Nc4nccc(-c5cnccn5)n4)c3)cc(C(F)(F)F)c2)cn1  activity vs control (PKN1; enzyme activity, inhibitor; 1 µM): 66%
O=C(Nc1ccc(N2C(=O)c3ccccc3C2=O)c(Cl)c1)c1ncccc1Cl  Emax (GRM1; calcium signal, positive allosteric modulator; T-REx-293): 102%
CCOC(=O)C1CSc2[nH]c(=O)sc2C1c1cn(-c2ccccc2)nc1-c1ccc(C)cc1 (stereo not shown)  inhibition (CA9; enzyme activity, inhibitor; 10 µM): 76.9%
Cc1cc(F)ccc1-c1nc(NCCN=C(N)NC#N)nc2c1ccc(=O)n2-c1c(F)cccc1F  activity vs control (PKN1; enzyme activity, inhibitor; 1 µM): 90%
COc1cc(NC(C)=O)c(Cl)cc1C(=O)Nc1nccs1  inhibition (Beta-1 adrenergic receptor (ADRB1, Homo sapiens, UniProt P08588); cell-free assay; 10 µM): 2.5%
CNc1nccc(-c2cccnc2Oc2cc(C(=O)Nc3cccc(C(F)(F)F)c3)ccc2C)n1  activity vs control (PKN1; enzyme activity, inhibitor; 1 µM): 88%
Cc1cc(N)ccc1NC(=O)c1ccccc1  inhibition (MAOB; enzyme activity, inhibitor; 1 µM, 20 min): -2%
N#CC1CSc2[nH]c(=O)sc2C1c1cn(-c2ccccc2)nc1-c1ccc(Br)cc1 (stereo not shown)  inhibition (CA9; enzyme activity, inhibitor; 10 µM): 88.5%
O=C(Nc1ccc([N+](=O)[O-])cc1Cl)c1ccccc1O  inhibition (MAOB; enzyme activity, inhibitor; 1 µM, 20 min): 14%
CN1CCC(=C2c3ccccc3CCc3cccnc32)CC1  kon (HRH1; binding): 533000 M⁻¹ s⁻¹
CC(C)(C)n1nnc([C@H](CCCNC(=N)CF)NC(=O)c2ccccc2C(=O)O)n1  kinact/KI (PADI4; enzyme activity, inhibitor): 432 M⁻¹ s⁻¹
O=[N+]([O-])c1ccc(O[C@H]2O[C@H](CO)[C@@H](O)[C@H](O)[C@@H]2O)cc1  Km (Beta-mannosidase (Bacteroides thetaiotaomicron, UniProt Q8AAK6); enzyme activity, substrate, absorbance; pH 5.6): 390 µM
CN1CCC(=C2c3ccccc3CCc3ccccc32)CC1  koff (HRH1; binding): 8.33e-05 s⁻¹
CCC(=O)NCC[C@@H]1CCc2cc(O)c3c(c21)CCO3  Km (Sulfotransferase 1A1 (SULT1A1, Homo sapiens, UniProt P50225); enzyme activity, substrate; pH 7): 19.2 µM
CCOc1ccc(C(=O)Nc2ccc(Br)cc2)cc1OCC  inhibition (MAOB; enzyme activity, inhibitor; 1 µM, 20 min): 13%
CCOC(=O)C1CSc2[nH]c(=O)sc2C1c1cn(-c2ccccc2)nc1-c1ccccc1 (stereo not shown)  inhibition (CA9; enzyme activity, inhibitor; 10 nM): 15.6%
CN1CCN(C2c3ccccc3CCc3ccccc32)CC1  kon (HRH1; binding): 567000 M⁻¹ s⁻¹
Cc1ccc(-c2nn(-c3ccccc3)cc2C2c3sc(=O)[nH]c3SC3C(=O)N(c4ccccc4)C(=O)C32)cc1 (stereo not shown)  inhibition (CA9; enzyme activity, inhibitor; 10 nM): 17.8%
N#C/C(=C\c1ccc(O)c(O)c1)C(=O)Nc1ccccc1  activity vs control (PKN1; enzyme activity, inhibitor; 1 µM): 78%
CN1CCC(=C(c2ccccc2)c2ccccc2)CC1  koff (HRH1; binding): 0.00583 s⁻¹
N=C(N)NCCC[C@H](NC(=O)[C@H](Cc1ccccc1)NC(=O)[C@@H](N)Cc1c[nH]cn1)C(=O)N[C@@H](Cc1c[nH]c2ccccc12)C(=O)O  Emax (Melanocortin receptor 5 (Mus musculus, UniProt P41149); cAMP, agonist; HEK293): 85%
CN1CCC(C2c3ccccc3CCc3ccccc32)CC1  kon (HRH1; binding): 717000 M⁻¹ s⁻¹
Nc1ncnc2c1ncn2[C@@H]1O[C@H](COP(=O)(O)OP(=O)(O)O)[C@@H](O)[C@H]1O  ΔTm (Katanin p60 ATPase-containing subunit A1 (Homo sapiens, UniProt O75449, D210C); thermal stability, DSF; 1 mM): 4.5 to 4.8 °C
